Source: ChEMBL document CHEMBL1145980, “Molecular modeling calculations of HIV-1 reverse transcriptase nonnucleoside inhibitors: correlation of binding energy with biological activity for novel 2-aryl-substituted benzimidazole analogues” (J Med Chem, 2003)

Biological target: Human immunodeficiency virus type 1 reverse transcriptase (Human immunodeficiency virus 1, UniProt Q72547)
Test: Inhibition of HIV-1 reverse transcriptase.
Method in brief: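 Antiviral activity measured in cells infected with the HIV-1-based vector pNLNgoMI/R-E. The vector expresses the murine cell-surface marker gene hsa from the nef reading frame, so vector-infected cells can be identified by that marker. Results are reported as EC50.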

Row | EC50 [nM] | Compound
1 | 400 | Fc1cccc(F)c1Cn1c(-c2c(F)cccc2F)nc2c(Cl)cccc21
2 | 370 | NC(=O)c1cccc2c1nc(-c1c(F)cccc1F)n2Cc1c(F)cccc1F
3 | 50 | OCc1cccc2c1nc(-c1c(F)cccc1F)n2Cc1c(F)cccc1F
4 | 80 | COc1cccc2c1nc(-c1c(F)cccc1F)n2Cc1c(F)cccc1F
5 | 440 | Cc1cccc2c1nc(-c1c(F)cccc1F)n2Cc1c(F)cccc1F
6 | 530 | Nc1cccc2c1nc(-c1c(F)cccc1F)n2Cc1c(F)cccc1F
7 | 160 | Fc1cccc(F)c1Cn1c(-c2c(F)cccc2F)nc2c(CCl)cccc21
8 | 2400 | CNc1cccc2c1nc(-c1c(F)cccc1F)n2Cc1c(F)cccc1F
9 | 60 | N#CCc1cccc2c1nc(-c1c(F)cccc1F)n2Cc1c(F)cccc1F
10 | 45 | [N-]=[N+]=NCc1cccc2c1nc(-c1c(F)cccc1F)n2Cc1c(F)cccc1F
11 | 6060 | Fc1cccc(F)c1Cn1c(-c2ccccc2)nc2ccccc21
12 | 60 | CC(=O)OCc1cccc2c1nc(-c1c(F)cccc1F)n2Cc1c(F)cccc1F
13 | 450 | O=[N+]([O-])c1cccc2c1nc(-c1c(F)cccc1F)n2Cc1c(F)cccc1F
14 | 1650 | CC(=O)Nc1cccc2c1nc(-c1c(F)cccc1F)n2Cc1c(F)cccc1F
15 | 40 | CC(=O)N(C)c1cccc2c1nc(-c1c(F)cccc1F)n2Cc1c(F)cccc1F
16 | 1700 | Fc1cccc(F)c1Cn1c(-c2c(F)cccc2F)nc2ccccc21
17 | 750 | Cc1cccc2c1nc(-c1c(F)cccc1F)n2Cc1ccccc1
18 | 2710 | COc1cccc(F)c1-c1nc2c(N)cccc2n1Cc1c(F)cccc1F
19 | 100 | O=Cc1cccc2c1nc(-c1c(F)cccc1F)n2Cc1c(F)cccc1F
20 | 1360 | NCc1cccc2c1nc(-c1c(F)cccc1F)n2Cc1c(F)cccc1F
21 | 370 | Fc1cccc(F)c1Cn1c(-c2c(F)cccc2F)nc2c(Br)cccc21

Row | Compound | EC50 [nM]
22 | CCc1cccc2c1nc(-c1c(F)cccc1F)n2Cc1c(F)cccc1F | 820
